From PubChem BioAssay
Hits are enriched below; roughly 2.3% of the tested compounds scored in any of these assays.
HTRA1 inhibitor: blocks human HTRA1 serine peptidase | recombinant HTRA1, FP-rhodamine activity-based probe, fluorescence polarization | inhibition, % at 5.96 µM | AID 504803 | actives 0.5% (n = 340,000); in the data active means inhibition above about 36%;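 further: 0% = enzyme with DMSO and 100% = wells lacking enzyme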
SIAE primary: blocks human sialic acid acetylesterase | actives 0.69% (n = 370,000) | SIAE FP-Rh probe binding, fluorescence polarization | inhibition, % at 9.66 µM | Q9HAT2 | AID 1053197;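 active means inhibition above a cutoff: mean of compounds within the control limits plus 3 SD of those, cut at about 17% in these data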;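 further: 0% = plate median of compound wells and 100% = probe without SIAE protein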
Target sequence (Q9HAT2 whole entry, looked up): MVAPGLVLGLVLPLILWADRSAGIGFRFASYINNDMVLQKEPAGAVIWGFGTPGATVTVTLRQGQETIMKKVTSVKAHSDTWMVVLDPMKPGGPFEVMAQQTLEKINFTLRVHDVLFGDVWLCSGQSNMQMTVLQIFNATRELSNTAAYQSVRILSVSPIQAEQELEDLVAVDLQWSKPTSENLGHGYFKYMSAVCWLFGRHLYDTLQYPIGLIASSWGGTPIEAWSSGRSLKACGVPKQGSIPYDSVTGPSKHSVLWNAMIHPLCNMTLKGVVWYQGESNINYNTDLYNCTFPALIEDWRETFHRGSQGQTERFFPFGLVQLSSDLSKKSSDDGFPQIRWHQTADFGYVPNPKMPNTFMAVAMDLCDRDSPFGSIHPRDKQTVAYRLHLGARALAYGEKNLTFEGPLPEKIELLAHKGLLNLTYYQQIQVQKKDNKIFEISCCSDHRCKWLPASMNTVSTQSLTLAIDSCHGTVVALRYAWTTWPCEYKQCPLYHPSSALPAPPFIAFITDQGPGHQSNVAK
pPAFAH inh: inhibitors of human plasma PAF acetylhydrolase (pPAFAH). actives 1.5% (n = 330,000). inhibition, % at 3.39 µM. Q13093. recombinant pPAFAH, FP-rhodamine probe fluorescence polarization. AID 463082;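 active means inhibition above the mean inhibition across the screen plus 3 SD, cut at about 25% in these data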;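 further: inhibitors block binding of the rhodamine activity-based probe so polarization drops; 0% = enzyme with DMSO and 100% = wells lacking pPAFAH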
TCR CD3 inh: human TCR-CD3 binding inhibition. TAMRA-labeled TCR probe fluorescence, biochemical. inhibition, % at 9.4 µM. actives 0.37% (n = 360,000). AID 651800;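 further: recombinant mutant TCR 2C K166C tagged with TAMRA read by polarization; 0% = receptor in buffer alone and 100% = receptor with positive control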
mABHD4 FP: inhibits mouse alpha/beta hydrolase domain 4; Q8VD66; purified mABHD4, FP-Rh probe fluorescence polarization; inhibition, % at 8.92 µM; actives 0.54% (n = 370,000); AID 720543;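 active means inhibition exceeding the mean over every tested compound plus 3 SD, cut at about 30% in these data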;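 further: 0% = plate median of compound wells and 100% = S159A mutant with DMSO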
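System: mouse ABHD4 enzyme, wild type / Medium: HEPES pH 7.0, NaCl, Pluronic buffer / Reagent: FP-Rh activity-based fluorescent probe / Control set: S159A mutant high control, sample median low control / Detection: fluorescence polarization with parallel and perpendicular emission, 525/598 nm / Schedule: 45 min + 60 min at 25 °C / Compound dosing: 8.92 µM, single dose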
pPAFAH confirm: confirmation of human plasma PAF acetylhydrolase (pPAFAH) inhibitors; shares compounds with pPAFAH inh; recombinant pPAFAH, FP-Rh probe fluorescence polarization; inhibition, % at 3.39 µM; actives 72% (n = 2,300); AID 463230;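 active means mean inhibition of the triplicate above the hit cutoff set for the earlier primary screen, cut at about 25% in these data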;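 further: 0% = enzyme with DMSO and 100% = wells lacking pPAFAH enzyme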
HTRA1 conf: confirmation of human HTRA1 inhibitors. recombinant HTRA1, FP-rhodamine activity-based probe, fluorescence polarization. inhibition, % at 5.96 µM. shares compounds with HTRA1 inhibitor. actives 66% (n = 1,600);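 active means mean inhibition over three repeats above a set limit taken from the earlier primary screen, cut at about 37% in these data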;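 further: 0% = HTRA1 with DMSO and 100% = wells lacking HTRA1; inhibitors block probe binding so polarization drops and inhibition rises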
BSA TAMRA ctr: interferes with TAMRA-BSA probe, flagging TCR-CD3 hits; shares compounds with TCR CD3 inh; inhibition, % at 9.4 µM; actives 10% (n = 1,200); TAMRA-labeled BSA probe fluorescence counterscreen; in the data active means inhibition above about 23%;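 further: 0% = buffer low control and 100% = reference high control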
TCR-CD3 conf: confirmation of human TCR-CD3 interaction inhibitors | shares compounds with TCR CD3 inh | TAMRA-labeled TCR probe fluorescence binding assay | inhibition, % at 9.4 µM | actives 48% (n = 1,200)
* marks the source's active call; other numbers are inactive results; . = not tested or not shown. Unless noted, no stated cut-off is given here; in the data, active means inhibition above about 19%; inactive means the rest.

SMILES | HTRA1 inhibitor | SIAE primary | pPAFAH inh | TCR CD3 inh | mABHD4 FP | pPAFAH confirm | BSA TAMRA ctr | TCR-CD3 conf | others
O=C(CN1C(=O)/C(=C/c2ccco2)SC1=S)NC1CCS(=O)(=O)C1 (stereo not drawn) | 11 | 6 | 38* | 22* | 26 | 1 | -7 | 1
N#Cc1c(SCC(=O)Nc2nc3ccccc3s2)sc2c(O)cc(=O)[nH]c12 | -15 | -42 | 41* | 19* | -23 | 31* | -14 | 15
COc1cc(/C=C2\CC/C(=C\c3cc(OC)c(O)c(OC)c3)C2=O)cc(OC)c1O | 46* | -43 | 42* | 38* | 20 | 39* | -26 | 41* | HTRA1 conf=55*
O=C(CCCCCN1C(=O)C2C3C=CC(C3)C2C1=O)N1CCN(c2ncccn2)CC1 (stereo not drawn) | . | 6 | . | . | 8 | . | . | .
COc1cc(-c2c(C#N)c(N)nc3c2c(C)nn3-c2ccc(C)c(C)c2)cc(OC)c1OC | -35 | -18 | -13 | 7 | -21 | . | . | .
Cc1ccc(S(=O)(=O)Nc2ccc(C(=O)Nc3cc(C)on3)cc2)cc1 | -6 | -5 | 23 | -6 | -2 | . | . | .
CCn1c(CSc2nc3ccccc3s2)nnc1SCC(=O)c1ccc(O)c(O)c1 | 55* | -6 | 40* | 23* | 20 | 94* | -18 | 29* | HTRA1 conf=86*
C1C2CC3C1C3C2=NN=C1C2CC3C(C2)C13 | . | -1 | . | 2 | -1 | . | . | .
O=C(O)c1cc(Cl)ccc1-c1ccc(/C=C/c2cc(C(F)(F)F)[nH]c(=O)n2)o1 | 2 | -5 | 43* | 19* | -8 | 9 | 2 | 3
COC(=O)C1CCN(C(=O)c2cc(-c3ccco3)nc3ccccc23)CC1 | 22 | 11 | 45* | 27* | 22 | 21 | 4 | 31*
OC[C@H]1CC[C@@H]2O[C@H](CCc3ccc(-c4ccc(F)cc4)cc3)[C@H](n3cc(C4CC4)nn3)C[C@@H]2O1 | . | 0 | . | . | -14 | . | . | .
CCN(CC(=O)Nc1c(F)cccc1F)C(=O)/C=C/c1ccc2ccccc2n1 | 2 | 1 | 40* | 30* | -4 | 25* | 5 | 34*
O=S(=O)(c1cc(O)ccc1O)c1cccc2c(S(=O)(=O)c3cc(O)ccc3O)cccc12 | 5 | -3 | 41* | 25* | -10 | 29* | -9 | 12
CC(=O)Nc1ccc(S(=O)(=O)N(C)CC(=O)OCC(=O)N2CCCCC2)cc1 | 3 | -4 | 0 | 6 | 1 | . | . | .
CCCCCCCCN1C(=O)[C@H](CC(=O)NCc2ccc(OC)c(OC)c2)C[C@@]2(C(=O)OC)CCCCC=C12 | . | -4 | . | -1 | 0 | . | . | .
C/C(=N\OCc1nc2ccccc2c(=O)n1/N=C/c1cc(C)cc([N+](=O)[O-])c1O)c1ccccc1 | 0 | 11 | 46* | 39* | 8 | 4 | -6 | 50*
Cc1ccc(C2=NS(=O)(=O)N(C)C(C(=O)NCc3cccs3)=C2)cc1 | -14 | -4 | 4 | -8 | 5 | . | . | .
Cc1cc(F)ccc1C(=O)N1CCC(Oc2cccnc2)CC1 | . | 9 | . | . | -2 | . | . | .
CCCS(=O)(=O)NC(=O)C1(C)CCN(C(=O)c2ccc(C(F)(F)F)cc2)C1 (stereo not drawn) | . | -2 | . | -7 | 1 | . | . | .
CCCCNC(=O)C1C(c2ccc(C(F)(F)F)cc2)=Nc2ccccc2N1C(=O)C1CCN(C(C)=O)CC1 (stereo not drawn) | . | 2 | . | -1 | -4 | . | . | .
N#Cc1c(SCC(=O)Nc2nccs2)sc2c(O)cc(=O)[nH]c12 | -8 | -18 | 37* | 20* | -23 | 10 | -13 | 15
CC1CN(C(=O)c2cc(S(=O)(=O)N3CCN(c4ccccc4)CC3)ccc2Cl)CC(C)O1 (stereo not drawn) | -2 | 4 | 4 | 4 | 3 | . | . | .
O=c1oc2ccccc2c2oc3cc(O)c(O)cc3c12 | 82* | 3 | 73* | 21* | 55* | 81* | -3 | 31* | HTRA1 conf=77*
